# MPTP block: permeability transition pore inhibition | isolated mouse mitochondria, Ca2+ swelling absorbance, 30 min | inhibition, % at 10 µM | 360,000 compounds, 1.4% hits | AID 602449;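 active = inhibition of 50% or more, scaled per plate between neutral and stimulator controls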;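 note: 0% = DMSO wells given calcium and 100% = 1 mM EGTA wells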
# GRIN3A LBD mod: NR3A (human) ligand-binding domain modulation; NR3A LBD differential scanning fluorimetry, Tm shift; 0% = protein alone, 100% = glycine-bound protein; Tm shift relative to glycine control, % at 25 µM; 340,000 compounds, 2.5% hits;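 active = melting temperature shift of at least 10% of the positive control shift, at one fixed dose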
# XBP1 UPR activ: adaptive UPR (XBP1) activation; CHO-XBP1 luciferase reporter, IRE1-XBP1 UPR activation, luminescence; percent of tunicamycin response, DMSO as zero; activation, % at 20 µM; 330,000 compounds, 0.33% hits; AID 463104;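 active = versus positive control, 20 µM dose yields 30% or more activation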;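 note: 100% = tunicamycin at 10 µg/mL and 0% = DMSO only wells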
#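 Assay system: IRE1-XBP1 luciferase reporter CHO line. Input: 1000 cells/well. Buffer or medium: F12 with 10% serum. Doses: 20 µM, 1% DMSO. Times: overnight seeding at 37 °C, 6 h compound treatment at 37 °C. Technique: Steady-Glo luciferase glow luminescence, 10 min after reagent addition.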
# CHOP inh: blocks CHOP induction under ER stress | inhibition, % at 10 µM | CHO-K1 CHOP-promoter luciferase, tunicamycin-induced, 15-18 h | 220,000 compounds, 3.8% hits;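 active = compounds that reduced the stress-induced luciferase reporter signal by more than about 70% of percent inhibition, limit read from the data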;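 note: 0% = tunicamycin plus vehicle and 100% = wells without tunicamycin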
# CHOP UPR activ: apoptotic UPR (CHOP) activation. CHO-CHOP luciferase reporter, luminescence; percent of tunicamycin response over DMSO baseline. 330,000 compounds, 0.34% hits. activation, % at 10 µM;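 active = at 10 µM dose, activation of 40% or more, normalized to positive control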;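 note: 100% = tunicamycin at 10 µg/mL and 0% = DMSO alone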
#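 System: CHO-CHOP luciferase reporter cell line | Buffer or medium: F12 medium containing 10% fetal bovine serum | Doses: One dose, 10 µM in 0.5% DMSO | Times: 6 h compound exposure at 37 °C after overnight seeding | Signal: Luciferase luminescence | Read-out: % activation vs tunicamycin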
# aDG glyco up: increases alpha dystroglycan glycosylation. Pro5-aDG cells, alpha-DG glycosylation AlphaScreen (IIH6); 0% Pro5, 100% B10-LARGE cell signal. activation, % at 10 µM. 360,000 compounds, 0.22% hits. AID 624168;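 active = activation of at least 8% versus controls, or a plate z-score of at least 8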;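 note: Pro5 are CHO cells carrying HIG-tagged alpha-DG that lacks glycosylation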
# Rh123 counter: Rhodamine 123 counter-screen of mitochondrial pore hits; shares compounds with MPTP block; isolated mitochondria, membrane potential, Rhodamine 123 fluorescence; inhibition, % at 10 µM; 5,000 compounds, 78% hits; AID 624504; in the data active = inhibition above about 22%;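 note: 0% = DMSO vehicle and 100% = positive control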
# * marks the source's active call; other numbers are inactive results; . = no result given; ! = not confirmed by another sample. The list is not random: actives were taken first. Their share in the collection is about 5.6%.
SMILES,MPTP block,GRIN3A LBD mod,XBP1 UPR activ,CHOP inh,CHOP UPR activ,aDG glyco up,Rh123 counter
O=C(COc1ccc(C(=O)c2ccccc2)cc1)Nc1cccnc1,81*,-1,-7,.,3,1,82*
COc1ccccc1CC(=O)Nc1ccccc1O,-4,5,2,17,0,0,.
O=C(Nc1cc(Sc2ccccn2)cc([N+](=O)[O-])c1)c1ccc(Cl)cc1,53*,-9,5,39,13,1,72*
O=C(Nc1ccccc1)Nc1csc2ccccc12,84*,31*,2,-12,6,0,85*
O=[N+]([O-])c1ccc2nc(SCc3ccccc3Cl)sc2c1,98*,-1,2,51,1,0,68*
COc1ccc(Nc2nc3ccccc3nc2NS(=O)(=O)c2cccs2)cc1,61*,22*,3,41,-1,0,64*
Cc1oc2cc([N+](=O)[O-])c(O)c([N+](=O)[O-])c2c1C(=O)c1ccc(Cl)cc1,76*,-3,-1,25,0,0,59*
O=C1C(c2ccccc2)C2C=CC(C2)N1O (stereo unspecified),1,1,.,.,.,1,.
O=C1c2ccccc2C(=Cc2cccnc2)c2ccccc21,1,.,.,.,.,0,.
COCCn1c(SCC(=O)NCC2CCCO2)nc2c(c1=O)SCC2 (stereo unspecified),2,0,-4,.,-1,0,.
CCCCCCSc1nsc(NC(=O)CC(C)C)n1,78*,1,1,4,8,2,92*
Cc1ccc(CNC(=O)c2oc3ccc(S(=O)(=O)N4CCOCC4)cc3c2C)cc1,0,-32,-4,-4,0,0,.
O=C(NCc1ccc(F)cc1)Nc1cccc(Cl)c1,85*,-5,2,0,5,1,93*
Cc1ccc(OCC(=O)c2cc(C)n(Cc3cccs3)c2C)c([N+](=O)[O-])n1,76*,-2,-7,59,-7,1,67*
CCc1ccc(OC(=O)c2cccnc2)cc1,0,-2,1,.,2,0,.
N=c1ncn(Cc2ccccc2)c2nc(SCCOc3ccccc3)[nH]c12,48,-3,-3,27,0,0,.
COc1ccc(NC(=O)CC2C(=O)N(C)C(=S)N2Cc2cccs2)cc1 (stereo unspecified),1,-4,0,-3,0,0,.
COc1ccc(-c2csc(-n3ncc(C(=O)O)c3C(F)(F)F)n2)cc1,1,3,-1,.,5,0,.
Cc1ccc2nc(Nc3ccccc3)c(/C=N/O)c(=O)n2c1,0,3,0,14,1,0,.
CCOc1ccc2nc(N3C(=O)/C(=C/c4ccc(Cl)cc4)NC3=S)sc2c1,92*,-1,.,105*,.,0,5
O=C(Nc1ccc(Nc2ccccc2)cc1)c1ccc(Cl)c([N+](=O)[O-])c1,67*,24*,-1,.,3,2,64*
C=CCc1ccccc1OCCSc1nc2ccc([N+](=O)[O-])cc2s1,84*,0,1,-1,-2,0,41*
N#Cc1cc(C(=O)c2cc(Br)ccc2O)cn(C2CCCCC2)c1=O,94*,2,2,57,-1,0,82*
CCOc1ccc(CCN2C(=S)N([C@@H](Cc3ccccc3)CN3CCC[C@@H]3CN3C(=S)NC[C@@H]3Cc3ccc(O)cc3)C[C@@H]2CC(C)C)cc1,3,.,.,.,.,1,.
CC(C)NC(=O)N(C)C[C@H]1Oc2c(NC(=O)Nc3ccc(C(F)(F)F)cc3)cccc2C(=O)N([C@H](C)CO)C[C@@H]1C,0,1,2,.,1,0,.
SMILES,MPTP block,GRIN3A LBD mod,XBP1 UPR activ,CHOP inh,CHOP UPR activ,aDG glyco up,Rh123 counter
Fc1cccc(Cl)c1-c1nnc2ccc3ccccc3n12,51*,1,4,12,2,1,31*
O=C(CN(Cc1ccc(F)cc1)C(=O)CCC(=O)Nc1ccccn1)NCCc1ccccc1,-2,-1,-1,.,-1,0,.
Cc1[nH]nc2c1C(c1ccc(Cl)cc1)C(C#N)=C(N)O2 (stereo unspecified),3,-2,-5,6,-1,1,.
c1ccc2c(c1)oc1c(NCc3ccc4c(c3)OCO4)ncnc12,84*,-1,-3,5,0,0,110*
Cc1cc(Br)ccc1NC(=O)C(C)c1ccc([N+](=O)[O-])cc1 (stereo unspecified),54*,-9,-2,54,-2,0,69*
O=S(=O)(c1cccc2nonc12)N1CCCCCC1,0,-1,1,13,-1,0,.
O=C(Nc1nc2ccc(F)cc2s1)C1CCN(S(=O)(=O)c2cc([N+](=O)[O-])ccc2Cl)CC1,96*,8,-2,90*,10,1,84*
Cc1csc(NC(=O)c2nn(C)c(C)c2[N+](=O)[O-])n1,-1,-1,0,14,7,0,.
Cc1ccc([N+](=O)[O-])cc1NC(=O)C(Sc1ccccc1)c1ccccc1 (stereo unspecified),94*,3,-1,32,-2,0,79*
COc1cccc(C=C2SC(=S)NC2=O)c1,56*,-14,.,.,.,0,79*
COc1ccc(CCC(=O)N2CCN(c3ccccc3)CC2)cc1OC,-2,0,1,.,3,0,.
CCOC(=O)c1sc(NC(=O)c2cccc(S(=O)(=O)N3CCc4ccccc43)c2)c(C#N)c1C,91*,21*,4,95*,4,0,86*
Cc1ccc(O)c(N=Cc2cc(Cc3ccccc3)cc([N+](=O)[O-])c2O)c1,64*,-9,-2,-15,-2,0,55*
COc1ccc(C(=O)NC(C)c2ccc(-n3ccnc3)cc2)cc1S(=O)(=O)N1CCOCC1 (stereo unspecified),-1,-1,-2,.,1,0,.
Cc1ncc(CO)c(/C=N/NC(=S)Nc2ccc(Cl)c(Cl)c2)c1O,87*,23*,-1,46,-4,0,70*
Cc1ccc(S(=O)(=O)c2nc(Nc3ccccc3)sc2Cl)cc1,85*,1,.,73*,.,1,85*
O=C(CNc1ccccc1F)Nc1cc(S(=O)(=O)N2CCCCC2)ccc1Cl,2,-7,-2,.,1,0,.
CCCCCn1c(=O)[nH]c2cc(C(=O)Nc3ccc(OC)cc3)ccc2c1=O,0,-2,-2,.,0,0,.
O=C(c1ccco1)N1CCN(c2ccc([N+](=O)[O-])cn2)CC1,0,2,-3,.,2,0,.
Cc1ccc(NC(=S)Nc2ccc(OC(F)F)c(Cl)c2)cc1Cl,95*,38*,.,91*,.,0,92*
CC(C)(C)c1ccc(C(=O)Nc2cccc([N+](=O)[O-])c2)cc1,95*,-10,.,51,.,1,85*
